Results published in ChEMBL document CHEMBL3351720, “Design, synthesis and evaluation of benzoisothiazolones as selective inhibitors of PHOSPHO1” (Bioorg Med Chem Lett, 2014).
pIC50: −log10 of the molar value. ≈ marks a conversion by molar mass, not a printed value.

Experiments:
Phosphomannomutase 2 = biological target: T1, Phosphomannomutase 2 (Homo sapiens, UniProt O15305); experiment: Inhibition of PMM2 (unknown origin)
T1 sequence (O15305 whole entry): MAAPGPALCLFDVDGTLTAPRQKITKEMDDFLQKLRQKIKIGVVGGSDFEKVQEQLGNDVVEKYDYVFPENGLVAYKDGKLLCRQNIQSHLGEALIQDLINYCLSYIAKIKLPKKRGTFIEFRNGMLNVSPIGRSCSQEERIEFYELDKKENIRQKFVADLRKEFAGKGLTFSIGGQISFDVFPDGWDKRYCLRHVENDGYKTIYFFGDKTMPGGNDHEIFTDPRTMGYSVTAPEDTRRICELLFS

[1] = biological target: T2, Mannose-6-phosphate isomerase (Homo sapiens, UniProt P34949); experiment: Inhibition of phosphomannose isomerase (unknown origin)
T2 sequence (P34949 whole entry): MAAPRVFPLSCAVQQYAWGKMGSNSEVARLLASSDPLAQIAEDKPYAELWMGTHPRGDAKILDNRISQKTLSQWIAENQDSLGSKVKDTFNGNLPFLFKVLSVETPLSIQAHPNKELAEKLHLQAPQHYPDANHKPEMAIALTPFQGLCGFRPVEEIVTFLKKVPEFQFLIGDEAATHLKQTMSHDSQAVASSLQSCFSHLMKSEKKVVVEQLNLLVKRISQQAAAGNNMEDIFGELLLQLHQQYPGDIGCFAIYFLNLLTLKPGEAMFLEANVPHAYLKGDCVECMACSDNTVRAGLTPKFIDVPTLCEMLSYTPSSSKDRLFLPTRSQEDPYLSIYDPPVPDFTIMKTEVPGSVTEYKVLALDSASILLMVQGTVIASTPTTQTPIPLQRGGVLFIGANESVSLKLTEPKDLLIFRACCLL

[2] = biological target: T3, Phosphoethanolamine/phosphocholine phosphatase (Homo sapiens, UniProt Q8TCT1); experiment: Inhibition of PHOSPHO1 phosphoethanolamine activity (unknown origin) assessed as amount of inorganic phosphate release after 30 mins
T3 sequence (Q8TCT1 whole entry): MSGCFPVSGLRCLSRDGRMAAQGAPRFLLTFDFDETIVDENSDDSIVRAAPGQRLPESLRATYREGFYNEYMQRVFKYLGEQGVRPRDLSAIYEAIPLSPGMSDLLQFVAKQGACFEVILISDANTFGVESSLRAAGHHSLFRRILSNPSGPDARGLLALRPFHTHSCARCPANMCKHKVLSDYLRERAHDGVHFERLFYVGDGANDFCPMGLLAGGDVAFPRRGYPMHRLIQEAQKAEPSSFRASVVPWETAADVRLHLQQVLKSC

[3] = Metabolic stability in human plasma assessed as compound remaining at 1 x pH7.4 PBS measured at 3 hrs by LC-MS/MS analysis; format: ADME, cell-free; settings: pH 7.4, read-out: Stability
How it was run: (§1)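 Stability of each analogue was reported as % of compound remaining. For liver microsomes this was after 1 hr, with runs with and without NADPH. For plasma this was after 3 hrs in plasma mixed 1:1 with 1× PBS, pH 7.4. Both human and mouse matrices were used.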

[4] = Metabolic stability in mouse plasma assessed as compound remaining at 1 x pH7.4 PBS measured at 3 hrs by LC-MS/MS analysis; format: ADME, cell-free; settings: pH 7.4, read-out: Stability; how it was run: as §1
[5] = Metabolic stability in human plasma assessed as compound remaining at 1:1 1 x pH7.4 PBS measured at 3 hrs by LC-MS/MS analysis; format: ADME, cell-free; settings: pH 7.4, read-out: Stability; how it was run: as §1
[6] = Metabolic stability in mouse plasma assessed as compound remaining at 1:1 1 x pH7.4 PBS measured at 3 hrs by LC-MS/MS analysis; format: ADME, cell-free; settings: pH 7.4, read-out: Stability; how it was run: as §1
[7] = Permeability of the compound at donor pH 6.2 and acceptor pH 7.4 by PAMPA; format: ADME
How it was run: (§2)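 PAMPA with the acceptor compartment at pH 7.4 and the donor at pH 5.0, 6.2 or 7.4. Permeability reported as ×10^-6 cm/s. Part of an in vitro ADME panel.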

[8] = Plasma protein binding in human at 10 uM by LC-MS analysis; format: ADME, cell-free; settings: read-out: PPB (converted)
How it was run: (§3)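 Read-out was % of compound bound in human or mouse plasma, each tested at 1 µM and 10 µM.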

[9] = Metabolic stability in human liver microsomes measured at 1 uM after 1 hr at pH 7.4 by LC-MS/MS analysis; format: ADME; settings: read-out: Stability; how it was run: as §1
[10] = Metabolic stability in mouse liver microsomes measured at 1 uM after 1 hr at pH 7.4 by LC-MS/MS analysis; format: ADME; settings: read-out: Stability; how it was run: as §1
[11] = Permeability of the compound at donor pH 7.4 and acceptor pH 7.4 by PAMPA; format: ADME; how it was run: as §2
[12] = Plasma protein binding in mouse at 1 uM by LC-MS analysis; format: ADME, cell-free; settings: read-out: PPB (converted); how it was run: as §3
[13] = Aqueous solubility of the compound in pH 6.2 pION buffer by UV kinetic solubility method; format: physicochemical
How it was run: (§4)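 Kinetic solubility in pION's buffer at pH 5.0, 6.2 or 7.4, reported in µg/ml. Part of an in vitro ADME panel.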

[14] = Cytotoxicity against human Fa2N-4 cells after 24 hrs by ATP-lite 1-step assay; format: cell-based; settings: fa2n-4, 24 h, read-out: LC50 (the source's name)
[15] = Plasma protein binding in mouse at 10 uM by LC-MS analysis; format: ADME, cell-free; settings: read-out: PPB (converted); how it was run: as §3
[16] = Aqueous solubility of the compound in pH 5 pION buffer by UV kinetic solubility method; format: physicochemical; how it was run: as §4
[17] = Permeability of the compound at donor pH 5.0 and acceptor pH 7.4 by PAMPA; format: ADME; how it was run: as §2
[18] = Aqueous solubility of the compound in pH 7.4 pION buffer by UV kinetic solubility method; format: physicochemical; how it was run: as §4
[19] = Metabolic stability in mouse liver microsomes measured at 1 uM after 1 hr at pH 7.4 by LC-MS/MS analysis in absence of NADPH; format: ADME; settings: read-out: Stability; how it was run: as §1
[20] = Plasma protein binding in human at 1 uM by LC-MS analysis; format: ADME, cell-free; settings: read-out: PPB (converted); how it was run: as §3
[21] = Metabolic stability in human liver microsomes measured at 1 uM after 1 hr at pH 7.4 by LC-MS/MS analysis in absence of NADPH; format: ADME; settings: read-out: Stability; how it was run: as §1
[22] = Inhibition of Streptococcus pneumoniae diphosphomevalonate decarboxylase assessed as conversion of (R)-5-diphosphomevalonate to ADP by fluorometry
[23] = biological target: T4, Alkaline phosphatase, tissue-nonspecific isozyme (Homo sapiens, UniProt P05186)
T4 sequence (P05186 whole entry): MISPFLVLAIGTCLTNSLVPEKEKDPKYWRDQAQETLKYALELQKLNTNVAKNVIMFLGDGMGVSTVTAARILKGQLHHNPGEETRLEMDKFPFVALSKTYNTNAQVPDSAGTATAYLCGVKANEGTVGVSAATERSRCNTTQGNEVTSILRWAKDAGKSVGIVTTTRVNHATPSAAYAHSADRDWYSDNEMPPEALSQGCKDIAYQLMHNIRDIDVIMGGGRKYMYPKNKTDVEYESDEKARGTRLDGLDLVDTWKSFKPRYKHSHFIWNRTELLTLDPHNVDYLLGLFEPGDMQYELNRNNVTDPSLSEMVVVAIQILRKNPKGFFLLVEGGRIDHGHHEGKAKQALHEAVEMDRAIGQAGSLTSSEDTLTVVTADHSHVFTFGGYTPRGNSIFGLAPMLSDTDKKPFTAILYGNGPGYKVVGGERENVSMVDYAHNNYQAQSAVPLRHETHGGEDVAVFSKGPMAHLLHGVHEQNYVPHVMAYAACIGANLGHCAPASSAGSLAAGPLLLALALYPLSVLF

[24] = biological target: T5, Ectonucleotide pyrophosphatase/phosphodiesterase family member 1 (Homo sapiens, UniProt P22413); experiment: Inhibition of NPP1 (unknown origin)
T5 sequence (P22413 whole entry): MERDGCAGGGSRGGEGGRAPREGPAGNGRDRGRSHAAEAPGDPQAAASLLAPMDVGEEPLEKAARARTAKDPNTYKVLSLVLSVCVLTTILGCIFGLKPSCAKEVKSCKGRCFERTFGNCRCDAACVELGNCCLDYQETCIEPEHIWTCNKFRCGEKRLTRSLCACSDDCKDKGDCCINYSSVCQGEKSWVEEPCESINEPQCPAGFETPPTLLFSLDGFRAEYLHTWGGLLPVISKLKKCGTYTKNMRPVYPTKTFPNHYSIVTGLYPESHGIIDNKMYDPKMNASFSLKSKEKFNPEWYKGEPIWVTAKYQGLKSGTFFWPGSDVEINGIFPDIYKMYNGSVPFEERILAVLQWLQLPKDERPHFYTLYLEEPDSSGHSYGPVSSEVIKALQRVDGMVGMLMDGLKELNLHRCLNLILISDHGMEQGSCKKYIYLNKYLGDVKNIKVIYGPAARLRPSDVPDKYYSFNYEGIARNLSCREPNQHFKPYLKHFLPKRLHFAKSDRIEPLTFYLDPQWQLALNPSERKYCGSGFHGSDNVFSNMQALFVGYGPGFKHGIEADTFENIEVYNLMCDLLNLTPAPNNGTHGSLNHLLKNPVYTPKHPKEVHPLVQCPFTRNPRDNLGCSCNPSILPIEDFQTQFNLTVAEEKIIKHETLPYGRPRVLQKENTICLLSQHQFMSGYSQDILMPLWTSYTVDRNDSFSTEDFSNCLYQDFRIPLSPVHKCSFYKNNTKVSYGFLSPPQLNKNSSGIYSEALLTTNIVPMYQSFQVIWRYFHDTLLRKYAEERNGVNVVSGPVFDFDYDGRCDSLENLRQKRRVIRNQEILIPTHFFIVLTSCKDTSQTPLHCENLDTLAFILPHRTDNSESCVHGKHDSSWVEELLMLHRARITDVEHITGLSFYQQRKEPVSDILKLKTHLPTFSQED

Row | Structure (SMILES) | pIC50 (Phosphomannomutase 2) | pIC50 [2] | remaining at 3 h [3] [%] | remaining at 3 h [4] [%] | remaining at 3 h [5] [%] | remaining at 3 h [6] [%] | permeability [7] [nm/s] | fraction unbound at 10 µM [8] | remaining at 1 h, 1 µM [9] [%] | remaining at 1 h, 1 µM [10] [%] | permeability [11] [nm/s] | fraction unbound at 1 µM [12] | solubility kinetic [13] [mg/mL] | CC50 [14] [µM] | fraction unbound at 10 µM [15] | solubility kinetic [16] [mg/mL] | permeability [17] [nm/s] | solubility kinetic [18] [mg/mL] | further results
1 | Cc1ccc(-n2sc3ccccc3c2=O)cc1 | < 4.52 | 5.89 | – | – | – | – | – | – | – | – | – | – | – | – | – | – | – | – | pIC50 [1]: 5.41
2 | O=c1c2ccccc2sn1-c1cc(S(=O)(=O)N2CCOCC2)ccc1N1CCCC1 | – | 5.12 | – | – | – | – | – | – | – | – | – | – | – | – | – | – | – | – | –
3 | CN(C)S(=O)(=O)c1cccc(-n2sc3ccccc3c2=O)c1 | – | – | 11.4 | 65.3 | 32.3 | 40 | 8170 | 0.435 | 72.4 | 100 | 7770 | 0.644 | 0.0246 (≈ 73.6 µM) | > 50 | 0.659 | 0.0234 (≈ 70 µM) | 7810 | 0.0238 (≈ 71.2 µM) | –
4 | O=C(O)c1cccc(-n2sc3ccccc3c2=O)c1 | – | – | 50.2 | 100 | 55.5 | 71.2 | 180 | 0.406 | 100 | 100 | < 44 | 0.812 | > 0.027 | > 50 | 0.699 | > 0.027 | 1570 | > 0.027 | –
5 | COC(=O)c1cccc(-n2sc3ccccc3c2=O)c1 | 4.92 | – | 15.4 | 59.6 | 49.3 | 55.2 | 12310 | 0.427 | 72.4 | 45.9 | 13000 | 0.52 | 0.0189 (≈ 66.2 µM) | > 50 | 0.624 | 0.0126 (≈ 44.2 µM) | 12940 | 0.0208 (≈ 72.9 µM) | remaining at 1 h, 1 µM [19]: 44.6%; fraction unbound at 1 µM [20]: 0.588; remaining at 1 h, 1 µM [21]: 31.5%
6 | O=c1c2ccccc2sn1-c1cc(S(=O)(=O)N2CCOCC2)ccc1N1CCOCC1 | – | 5.92 | – | – | – | – | – | – | – | – | – | – | – | – | – | – | – | – | –
7 | Cc1ccc(-n2sc3ccccc3c2=O)cc1S(=O)(=O)N1CCCCC1 | 4.96 | – | – | – | – | – | – | – | – | – | – | – | – | – | – | – | – | – | –
8 | Cc1ccc(C)c(-n2sc3ccccc3c2=O)c1 | < 4.70 | 5.40 | – | – | – | – | – | – | – | – | – | – | – | – | – | – | – | – | –
9 | O=c1c2ccccc2sn1-c1ccc(F)cc1 | < 4.70 | – | – | – | – | – | – | – | – | – | – | – | – | – | – | – | – | – | pIC50 [1]: 5.47
10 | CN(C)C(=O)c1cccc(-n2sc3ccccc3c2=O)c1 | – | – | 18.9 | 76.2 | 60 | 56.9 | 920 | 0.558 | 45.7 | 56.6 | 970 | 0.52 | > 0.03 | > 50 | 0.533 | > 0.03 | 940 | > 0.03 | pIC50 [22]: 4.62; pIC50 [23]: < 4.00; fraction unbound at 1 µM [20]: 0.587; pIC50 [24]: < 4.52
11 | O=c1c2ccccc2sn1-c1cccc(Cl)c1 | < 4.52 | – | – | – | – | – | – | – | – | – | – | – | – | – | – | – | – | – | –
